# Entries after “also recorded” stand apart in the source; their conditions may differ.
# Tests used:
# endogenous ER-α = target: T1, endogenous ER-α (Homo sapiens, UniProt P03372); test: ER degradation in MCF7 cells by western blotting; format: cell-based; conditions: western blot; for ER level on treatment with 13 and the proteasome inhibitor epoxomicin: Fig. 4A
# T1 sequence (P03372 1-595): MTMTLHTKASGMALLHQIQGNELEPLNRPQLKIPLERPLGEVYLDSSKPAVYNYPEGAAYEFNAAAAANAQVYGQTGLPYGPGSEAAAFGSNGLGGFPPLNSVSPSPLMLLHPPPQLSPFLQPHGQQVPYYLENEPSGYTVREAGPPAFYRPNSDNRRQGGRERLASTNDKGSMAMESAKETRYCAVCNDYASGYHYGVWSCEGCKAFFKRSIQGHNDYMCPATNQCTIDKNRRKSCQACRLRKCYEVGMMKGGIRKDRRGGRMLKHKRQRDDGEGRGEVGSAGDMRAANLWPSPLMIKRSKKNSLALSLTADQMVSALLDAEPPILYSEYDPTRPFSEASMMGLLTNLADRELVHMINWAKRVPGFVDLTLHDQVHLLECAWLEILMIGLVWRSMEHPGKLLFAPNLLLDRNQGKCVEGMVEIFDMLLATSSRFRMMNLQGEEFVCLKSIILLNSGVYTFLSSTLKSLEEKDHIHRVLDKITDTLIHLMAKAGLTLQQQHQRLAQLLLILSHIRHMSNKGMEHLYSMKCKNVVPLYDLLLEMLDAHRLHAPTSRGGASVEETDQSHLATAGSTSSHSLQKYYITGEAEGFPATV
# ER = target: T2, ER (Homo sapiens, UniProt P03372); test: ER immunofluorescence in MCF7 cells; format: cell-based; conditions: ER green, DAPI blue, compared to controls, Fig. 4C
# T2 sequence (P03372 1-595): T1 sequence (P03372 1-595)
# Method in brief: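 MCF7 on ethanol/UV-sterilized coverslips, attached 24 h, then kept in phenol-red-free RPMI with 5% charcoal/dextran FBS. Test compound diluted in that medium, applied as for the western blots. Fixed in 4% PFA, permeabilized with 0.2% Triton X. Blocked in 10% goat serum/0.1% BSA in PBST. Anti-ER 1 h at 37°C, then Alexa Fluor 488 secondary 30 min. DAPI mount, inverted fluorescence microscopy.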
# MCF7 cells = test: Cell viability assay by MTS; format: cell-based, human; conditions: 48 hour treatment, Fig. 5B
# Method in brief: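 MCF7 seeded at 5 × 10³ cells in RPMI 1640 with 10% FBS overnight, then switched to 5% charcoal-dextran FBS RPMI for 24 h before dosing. Test compound was added in DMSO vehicle for 48 h. Viability was read by MTS (CellTiter 96 AQueous One) absorbance at 490 nm. IC50 was fitted by nonlinear sigmoid dose-response regression from at least triplicate results.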
molecule,measurement,setting,value
-Leu-Ala-Pro^OH-Tyr-Ile-OBzl [compound 12],"ER degradation, dependence on the hydroxyproline residue (pVHL recognition)",endogenous ER-α; Fig. 4B (text says Fig 4C),effectively causes ER degradation
"CC[C@H](C)[C@H](NC(=O)[C@H]([C@@H](C)CC)N(C)C(C)=O)C(=O)N[C@H](C(=O)N[C@@H](CC(C)C)C(=O)[C@@]1(C)CO1)[C@@H](C)O [epoxomicin, reference compound]",ER level on treatment with 13 and the proteasome inhibitor epoxomicin,endogenous ER-α,accumulation of the ER
same,ER level by immunofluorescence,ER,causes the accumulation of the ER
-Leu-Ala-Nle-Leu-Tyr-Ile-OBzl [compound 17],ER level by immunofluorescence,ER,does not cause ER degradation
-Leu-Ala-Pro^OH-Tyr-Ile-OBzl [compound 13],"time-dependent ER degradation, treated once","endogenous ER-α; between 48 and 72 hours, Fig. 3D",stable between 48 and 72 hours
same,ER level on treatment with 13 and the proteasome inhibitor epoxomicin,endogenous ER-α,proteasome-dependent
same,ER degradation at even lower doses,endogenous ER-α; data not shown,degraded the ER most effectively
same,inhibition of proliferation of MCF7 cells,MCF7 cells,best efficacy; also recorded: most effective
-Leu-Ala-Pro^OH-Tyr-Ile-OBzl [compound 15],ER degradation at the highest concentration examined,"endogenous ER-α; 50 μM, 48 hour treatment, Fig. 3B",all PROTACs but 15 showed significant ER degradation
